In ChEMBL document CHEMBL3046508, “Factors affecting the production of Trichoderma harzianum secondary metabolites during the interaction with different plant pathogens” (2009):
The source made the active and inactive calls. The calls are words filed in the database; no cut-off is given here.

Key:
[1] = system: Botrytis cinerea; experiment: Antifungal activity against Botryotinia fuckeliana assessed as growth inhibition at 200 ug/plug; type: functional
Summary of the method: (§1)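 Plugs cut from actively growing colony margins (L. maculans UWA P11 grown on V8 agar; B. cinerea and P. cinnamomi kept on PDA) were placed centrally on one-fifth strength PDA plates. Purified compound dissolved in filter-sterilized EtOAc was applied on top of each plug and the solvent evaporated; a solvent-only control was included. Colony diameter (mm) was measured daily. Three replicates per treatment; experiment run twice.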

[2] = system: Phytophthora cinnamomi; experiment: Antifungal activity against Phytophthora cinnamomi assessed as growth inhibition at 200 ug/plug; type: functional; summary of the method: as §1
[3] = system: Plenodomus lingam; experiment: Antifungal activity against Leptosphaeria maculans isolate UWA P11 assessed as growth inhibition at 200 ug/plug; type: functional; summary of the method: as §1
[4] = system: Plenodomus lingam; experiment: Antifungal activity against Leptosphaeria maculans isolate UWA P11 assessed as growth inhibition at 1 to 100 ug/plug; type: functional
[5] = system: Phytophthora cinnamomi; experiment: Antifungal activity against Phytophthora cinnamomi assessed as growth inhibition at 1 to 100 ug/plug; type: functional
[6] = system: Plenodomus lingam; experiment: Antifungal activity against Leptosphaeria maculans isolate UWA P11 assessed as growth inhibition at 0.01 to 200 ug/plug; type: functional, organism-based; summary of the method: as §1
[7] = system: Botrytis cinerea; experiment: Antifungal activity against Botryotinia fuckeliana assessed as growth inhibition at 0.01 to 200 ug/plug; type: functional, organism-based; summary of the method: as §1
[8] = system: Phytophthora cinnamomi; experiment: Antifungal activity against Phytophthora cinnamomi assessed as growth inhibition at 0.01 to 200 ug/plug; type: functional, organism-based; summary of the method: as §1
[9] = system: Plenodomus lingam; experiment: Antifungal activity against Leptosphaeria maculans isolate UWA P11 assessed as growth inhibition at 100 ug/plug; type: functional, organism-based; summary of the method: as §1
[10] = system: Phytophthora cinnamomi; experiment: Antifungal activity against Phytophthora cinnamomi assessed as growth inhibition at 100 ug/plug; type: functional, organism-based; summary of the method: as §1
[11] = system: Phytophthora cinnamomi; experiment: Antifungal activity against Phytophthora cinnamomi assessed as growth inhibition at 1 to 10 ug/plug; type: functional, organism-based; summary of the method: as §1
[12] = system: Botrytis cinerea; experiment: Antifungal activity against Botryotinia fuckeliana assessed as growth inhibition at 1 to 10 ug/plug; type: functional, organism-based; summary of the method: as §1

SMILES: C/C=C/C=C/CC1=C(CC(C)O)C(=O)OC1 (stereo not given) [HARZIANOLIDE]
- growth inhibition (GI) [1]: <25%
- growth inhibition (GI) [2]: <25%
- growth inhibition (GI) [3]: <25%

SMILES: C/C=C/CC(C)C(=O)c1c(O)c(OC)c(OC)[nH]c1=O (stereo not given) [HARZIANOPYRIDONE]
- growth inhibition (GI) [4]: 100%
- growth inhibition (GI) [5]: 100%

SMILES: Cc1cc(O)c2c(c1)C(=O)c1ccccc1C2=O
- growth inhibition (GI) [6]: inactive
- growth inhibition (GI) [7]: inactive
- growth inhibition (GI) [8]: inactive

SMILES: Cc1cc(O)c2c(c1)C(=O)c1cccc(O)c1C2=O
- growth inhibition (GI) [6]: inactive
- growth inhibition (GI) [7]: inactive
- growth inhibition (GI) [8]: inactive

SMILES: C/C=C/C=C/CC1=C(CC(C)=O)C(=O)OC1
- growth inhibition (GI) [9]: Active
- growth inhibition (GI) [10]: Active

SMILES: C/C=C/C=C/C1=CC2=CC(=O)[C@](C)(OC(=O)[C@H](C)O)C(=O)C2=CO1
- growth inhibition (GI) [11]: Active
- growth inhibition (GI) [12]: Active
